Experimental data from PubChem BioAssay AID623912 (Johns Hopkins Ion Channel Center, 2012).
Active and inactive are the calls of the source.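 The calls were made as follows: active = peak KCNK3 inhibition above a set limit at some dose, plus a fitted dose-response curve; inactive = no KCNK3 inhibition, or no dose-response curve.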

The compounds below were run against Potassium channel subfamily K member 3 (Rattus norvegicus) (UniProt O54912) (assay: inhibition of rat KCNK3 channel, SAR follow-up, selectivity assay for KCNK9 inhibitor project, cell-based, FluxOR thallium flux, CRC set 2 (AID 623912)). Settings: KCNK3-expressing cells, FluxOR thallium flux fluorescence.
How it was run: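 Assay system: tetracycline-induced CHO cells expressing rat KCNK3 potassium channel. Probe or stimulus: Tl+/K+ sulfate stimulus buffer (5x stock). Dosing: concentration series of compound. Incubation: dye 90 min, compound 20 min, both room temperature. Measured by: FluxOR Tl+ flux fluorescence. Evaluation: IC50 from normalized flux signal. Replicates: duplicate or more.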

Potassium channel subfamily K member 3 (Rattus norvegicus), sequence (O54912 whole entry, looked up): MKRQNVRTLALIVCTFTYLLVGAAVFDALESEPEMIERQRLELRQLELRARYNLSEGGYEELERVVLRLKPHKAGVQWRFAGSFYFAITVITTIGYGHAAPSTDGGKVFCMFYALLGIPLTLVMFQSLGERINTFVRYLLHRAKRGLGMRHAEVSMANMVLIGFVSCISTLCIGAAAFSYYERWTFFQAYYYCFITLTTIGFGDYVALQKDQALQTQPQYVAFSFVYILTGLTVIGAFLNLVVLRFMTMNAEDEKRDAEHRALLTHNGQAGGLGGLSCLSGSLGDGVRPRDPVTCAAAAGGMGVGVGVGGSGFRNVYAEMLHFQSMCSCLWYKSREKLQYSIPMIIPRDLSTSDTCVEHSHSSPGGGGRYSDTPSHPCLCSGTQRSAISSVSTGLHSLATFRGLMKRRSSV

Row | IC50 | SMILES
1 | 161 nM | CCOc1ccccc1NC(=O)c1cccc(NC(=O)CC2CCCC2)c1
2 | 8 nM | COc1ccccc1NC(=O)c1cccc(NC(=O)c2ccccc2OC)c1
3 | 79.2 nM | O=C(Nc1cccc(NC(=O)C2CCCCC2)c1)c1ccccc1
4 | 37 nM | S=c1[nH]nc(-c2ccco2)n1C1CC2CCC1C2 (stereo unspecified)
5 | 10 nM | COc1ccccc1C(=O)Nc1cc(NC(=O)c2ccccc2C(C)C)ccc1F
6 | 70 nM | CC(NC(=O)c1ccco1)C1CC2CCC1C2 (stereo unspecified)
7 | 1290 nM | O=C(Nc1cccc(NC(=O)c2cccnc2)c1)c1ccccc1
8 | 82 nM | CC(C1CC2CCC1C2)n1c(-c2cccc(F)c2)n[nH]c1=S (stereo unspecified)
9 | 85.8 nM | O=C(Nc1cccc(NC(=O)c2ccccn2)c1)c1ccccc1
10 | 6.53 nM | CCOc1ccccc1NC(=O)c1cccc(NC(=O)c2ccccc2OC)c1
11 | 70.2 nM | CCOc1ccc(NC(=O)c2cccc(NC(=O)C3CCCC3)c2)cc1
12 | 39 nM | CCOc1ccccc1NC(=O)c1cccc(NC(=O)c2cccc(Cl)c2)c1
13 | 342 nM | CCOc1ccccc1NC(=O)c1cccc(C(=O)NC2CCCC2)c1

The remaining lines, values behind:

Row | SMILES | IC50
14 | Cc1cccc(NC(=O)c2ccccc2NC(=O)c2ccccc2)c1 | 1380 nM
15 | CC(C1CC2CCC1C2)n1c(-c2ccoc2)n[nH]c1=S (stereo unspecified) | 298 nM
16 | CC(C1CCCCC1)n1c(-c2ccco2)n[nH]c1=S (stereo unspecified) | 44 nM
17 | O=C(Nc1cccc(NC(=O)c2cccc(C(F)(F)F)c2)c1)c1ccccc1 | 147 nM
18 | COc1ccc(C(=O)Nc2cccc(NC(=O)c3cccc(C)c3)c2)cc1 | 1330 nM
19 | O=C(Nc1cccc(NC(=O)c2cccc(F)c2)c1)c1ccccc1 | 44.2 nM
20 | O=C(Nc1cccc(NC(=O)c2ccccc2C(F)(F)F)c1)c1ccccc1 | 130 nM
21 | Cc1cccc(C(=O)Nc2cccc(NC(=O)C3CCCCC3)c2)c1 | 17 nM
22 | Cc1cccc(C(=O)Nc2cccc(NC(=O)c3ccc(Cl)cc3)c2)c1 | 149 nM
23 | COc1ccccc1-c1n[nH]c(=S)n1C(C)C1CC2CCC1C2 (stereo unspecified) | 102 nM

Same assay, conditions: KCNK3-expressing cells, FluxOR thallium flux fluorescence; at 3 µM (top of the series)

Row | flux ratio, lower = inhibition | SMILES
24 | inactive | CC(C1CC2CCC1C2)n1c(C2CCOC2)n[nH]c1=S (stereo unspecified)
25 | inactive | CC(c1ccco1)n1c(-c2ccoc2)n[nH]c1=S (stereo unspecified)
26 | inactive | Cc1cccc(C(=O)Nc2cccc(NC(=O)c3ccc(C(F)(F)F)cc3)c2)c1
